Experimental findings from ChEMBL document CHEMBL4732196, “Structural optimization towards promising β-methyl-4-acrylamido quinoline derivatives as PI3K/mTOR dual inhibitors for anti-cancer therapy: The in vitro and in vivo biological evaluation” (Eur J Med Chem, 2021) are described below.

In assay [1] the target is Cyclin-G-associated kinase (Homo sapiens) (UniProt O14976). Kind of assay: Inhibition of human partial length GAK (G13 to Y338 residues) expressed in bacterial expression system assessed as residual activity at 10 uM by kinome scan method relative to control. The essentials:
(§1)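 KINOMEscan binding assay, test compound at 10 μM against a 52-kinase panel. % Ctrl = (compound signal − positive control signal)/(negative control signal − positive control signal) × 100, with DMSO as negative control (100%) and a positive control (0%).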

Assay [2] addresses Phosphatidylinositol 4,5-bisphosphate 3-kinase catalytic subunit gamma isoform (Homo sapiens, UniProt P48736). Kind of assay: Inhibition of human partial length PIK3CG (S144 to A1102 residues) expressed in mammalian expression system assessed as residual activity at 10 uM by kinome scan method relative to control. The essentials:
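KINOMEscan competitive binding screen at 10 μM test compound against a 52-kinase panel. Output is % Ctrl = (test signal − positive control signal)/(negative control signal − positive control signal) × 100. DMSO is the negative control (100%) and the positive control is set to 0%.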

Assay [3] deals with Serine/threonine-protein kinase TNNI3K (Homo sapiens) (UniProt Q59H18). In words: Inhibition of human full length TNNI3K (M1 to S835 residues) expressed in bacterial expression system assessed as residual activity at 10 uM by kinome scan method relative to control. The essentials: as §1
Assay [4] concerns the target Microtubule-associated serine/threonine-protein kinase 1 (Homo sapiens) (UniProt Q9Y2H9). In words: Inhibition of human partial length MAST1 (S346 to V730 residues) expressed in bacterial expression system assessed as residual activity at 10 uM by kinome scan method relative to control. The method, boiled down: as §1

Chain of Serine/threonine-protein kinase TNNI3K (Homo sapiens) (Q59H18 whole entry, the tested form may be a part): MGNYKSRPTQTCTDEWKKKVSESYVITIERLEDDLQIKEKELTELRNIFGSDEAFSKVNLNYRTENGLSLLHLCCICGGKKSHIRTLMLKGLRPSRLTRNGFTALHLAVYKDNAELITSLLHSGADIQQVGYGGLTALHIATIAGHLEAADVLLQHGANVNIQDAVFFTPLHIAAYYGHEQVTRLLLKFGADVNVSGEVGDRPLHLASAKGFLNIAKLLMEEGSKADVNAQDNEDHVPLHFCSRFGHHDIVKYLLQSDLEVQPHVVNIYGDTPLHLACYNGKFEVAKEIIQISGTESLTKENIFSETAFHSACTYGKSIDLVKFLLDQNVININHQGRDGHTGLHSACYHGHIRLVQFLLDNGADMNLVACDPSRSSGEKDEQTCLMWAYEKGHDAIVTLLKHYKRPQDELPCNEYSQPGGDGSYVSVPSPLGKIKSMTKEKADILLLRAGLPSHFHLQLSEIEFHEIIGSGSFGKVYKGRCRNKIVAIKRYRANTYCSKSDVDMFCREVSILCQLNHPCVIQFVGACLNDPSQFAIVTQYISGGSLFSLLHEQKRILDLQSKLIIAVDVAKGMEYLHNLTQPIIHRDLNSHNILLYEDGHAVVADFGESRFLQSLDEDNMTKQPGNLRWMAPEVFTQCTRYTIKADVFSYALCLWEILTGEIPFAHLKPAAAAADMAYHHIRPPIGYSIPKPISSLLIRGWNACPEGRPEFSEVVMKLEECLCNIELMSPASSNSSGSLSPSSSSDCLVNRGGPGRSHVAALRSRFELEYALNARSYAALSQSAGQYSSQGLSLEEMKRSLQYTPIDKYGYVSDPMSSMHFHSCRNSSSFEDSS
Chain of Cyclin-G-associated kinase (Homo sapiens) (O14976 whole entry, the tested form may be a part): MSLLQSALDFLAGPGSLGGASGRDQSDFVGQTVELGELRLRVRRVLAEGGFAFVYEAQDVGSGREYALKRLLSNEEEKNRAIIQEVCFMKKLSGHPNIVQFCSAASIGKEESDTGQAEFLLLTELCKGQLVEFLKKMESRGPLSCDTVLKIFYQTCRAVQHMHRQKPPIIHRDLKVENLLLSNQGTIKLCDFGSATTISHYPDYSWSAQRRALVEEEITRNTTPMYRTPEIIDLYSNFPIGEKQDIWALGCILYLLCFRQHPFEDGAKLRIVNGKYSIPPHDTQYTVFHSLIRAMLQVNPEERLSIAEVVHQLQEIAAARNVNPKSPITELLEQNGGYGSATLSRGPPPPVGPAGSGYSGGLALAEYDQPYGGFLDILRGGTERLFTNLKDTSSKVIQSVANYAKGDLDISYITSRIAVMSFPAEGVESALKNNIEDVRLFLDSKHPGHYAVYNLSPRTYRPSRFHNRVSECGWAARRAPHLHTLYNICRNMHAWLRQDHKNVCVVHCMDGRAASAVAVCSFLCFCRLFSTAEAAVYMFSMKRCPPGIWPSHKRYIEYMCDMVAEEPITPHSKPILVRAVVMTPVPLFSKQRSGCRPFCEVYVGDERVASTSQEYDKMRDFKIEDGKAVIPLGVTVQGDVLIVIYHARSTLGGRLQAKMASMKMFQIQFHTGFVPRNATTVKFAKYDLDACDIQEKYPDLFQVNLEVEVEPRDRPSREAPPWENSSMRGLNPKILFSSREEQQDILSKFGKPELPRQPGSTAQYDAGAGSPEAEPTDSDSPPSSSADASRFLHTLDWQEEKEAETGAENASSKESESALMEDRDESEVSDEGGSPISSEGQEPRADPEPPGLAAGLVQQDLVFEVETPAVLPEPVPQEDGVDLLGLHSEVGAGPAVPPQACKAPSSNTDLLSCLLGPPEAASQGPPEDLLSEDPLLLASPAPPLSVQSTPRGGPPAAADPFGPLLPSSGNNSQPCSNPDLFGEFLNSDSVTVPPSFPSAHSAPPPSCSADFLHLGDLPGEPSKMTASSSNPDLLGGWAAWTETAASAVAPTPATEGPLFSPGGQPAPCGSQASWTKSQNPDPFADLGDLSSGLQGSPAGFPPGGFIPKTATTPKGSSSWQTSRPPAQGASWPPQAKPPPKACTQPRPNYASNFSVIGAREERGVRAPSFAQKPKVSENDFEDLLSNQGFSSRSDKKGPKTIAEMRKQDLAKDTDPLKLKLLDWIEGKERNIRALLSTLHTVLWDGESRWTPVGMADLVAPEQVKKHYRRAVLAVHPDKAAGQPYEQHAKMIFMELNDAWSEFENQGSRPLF
Chain of Microtubule-associated serine/threonine-protein kinase 1 (Homo sapiens) (Q9Y2H9 whole entry, looked up, the tested form may be a part): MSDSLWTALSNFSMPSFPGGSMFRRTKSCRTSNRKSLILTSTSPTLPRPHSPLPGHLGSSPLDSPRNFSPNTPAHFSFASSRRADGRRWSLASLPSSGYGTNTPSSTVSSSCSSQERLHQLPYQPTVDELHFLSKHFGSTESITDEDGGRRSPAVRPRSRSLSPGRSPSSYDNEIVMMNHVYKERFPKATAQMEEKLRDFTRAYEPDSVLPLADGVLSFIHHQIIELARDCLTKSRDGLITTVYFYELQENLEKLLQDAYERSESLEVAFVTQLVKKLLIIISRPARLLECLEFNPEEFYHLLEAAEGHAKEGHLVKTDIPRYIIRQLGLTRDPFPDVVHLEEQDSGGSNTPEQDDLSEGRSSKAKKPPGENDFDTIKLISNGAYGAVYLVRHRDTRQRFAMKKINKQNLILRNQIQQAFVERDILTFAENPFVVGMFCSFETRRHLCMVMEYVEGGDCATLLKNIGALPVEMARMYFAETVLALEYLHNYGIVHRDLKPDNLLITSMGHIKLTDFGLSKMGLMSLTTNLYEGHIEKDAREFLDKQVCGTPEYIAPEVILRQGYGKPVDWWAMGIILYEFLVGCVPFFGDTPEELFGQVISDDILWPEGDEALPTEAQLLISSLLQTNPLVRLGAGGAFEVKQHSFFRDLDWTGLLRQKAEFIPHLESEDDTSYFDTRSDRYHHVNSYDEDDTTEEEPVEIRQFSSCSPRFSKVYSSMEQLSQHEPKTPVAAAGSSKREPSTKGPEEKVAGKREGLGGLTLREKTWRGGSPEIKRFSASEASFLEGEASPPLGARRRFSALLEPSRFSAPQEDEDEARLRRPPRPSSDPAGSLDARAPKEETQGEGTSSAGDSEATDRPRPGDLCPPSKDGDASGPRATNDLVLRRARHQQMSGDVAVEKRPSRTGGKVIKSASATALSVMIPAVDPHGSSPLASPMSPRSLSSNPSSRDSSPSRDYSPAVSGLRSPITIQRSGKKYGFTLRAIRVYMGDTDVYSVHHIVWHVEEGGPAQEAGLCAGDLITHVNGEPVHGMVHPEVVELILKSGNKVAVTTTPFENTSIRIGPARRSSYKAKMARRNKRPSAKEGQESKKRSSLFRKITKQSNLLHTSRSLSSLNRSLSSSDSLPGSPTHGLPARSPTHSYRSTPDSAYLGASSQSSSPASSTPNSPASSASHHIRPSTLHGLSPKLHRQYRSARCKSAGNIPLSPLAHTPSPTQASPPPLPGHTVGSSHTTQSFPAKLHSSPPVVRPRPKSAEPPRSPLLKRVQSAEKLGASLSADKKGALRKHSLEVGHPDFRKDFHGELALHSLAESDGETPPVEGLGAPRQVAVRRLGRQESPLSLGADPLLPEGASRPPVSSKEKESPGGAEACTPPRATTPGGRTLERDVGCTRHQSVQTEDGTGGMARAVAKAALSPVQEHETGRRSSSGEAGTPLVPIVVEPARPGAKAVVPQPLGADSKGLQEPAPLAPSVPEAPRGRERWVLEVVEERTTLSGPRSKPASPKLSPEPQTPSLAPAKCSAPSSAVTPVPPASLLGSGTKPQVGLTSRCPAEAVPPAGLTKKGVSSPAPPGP
Chain of Phosphatidylinositol 4,5-bisphosphate 3-kinase catalytic subunit gamma isoform (P48736 whole entry, looked up, the tested form may be a part, canonical isoform): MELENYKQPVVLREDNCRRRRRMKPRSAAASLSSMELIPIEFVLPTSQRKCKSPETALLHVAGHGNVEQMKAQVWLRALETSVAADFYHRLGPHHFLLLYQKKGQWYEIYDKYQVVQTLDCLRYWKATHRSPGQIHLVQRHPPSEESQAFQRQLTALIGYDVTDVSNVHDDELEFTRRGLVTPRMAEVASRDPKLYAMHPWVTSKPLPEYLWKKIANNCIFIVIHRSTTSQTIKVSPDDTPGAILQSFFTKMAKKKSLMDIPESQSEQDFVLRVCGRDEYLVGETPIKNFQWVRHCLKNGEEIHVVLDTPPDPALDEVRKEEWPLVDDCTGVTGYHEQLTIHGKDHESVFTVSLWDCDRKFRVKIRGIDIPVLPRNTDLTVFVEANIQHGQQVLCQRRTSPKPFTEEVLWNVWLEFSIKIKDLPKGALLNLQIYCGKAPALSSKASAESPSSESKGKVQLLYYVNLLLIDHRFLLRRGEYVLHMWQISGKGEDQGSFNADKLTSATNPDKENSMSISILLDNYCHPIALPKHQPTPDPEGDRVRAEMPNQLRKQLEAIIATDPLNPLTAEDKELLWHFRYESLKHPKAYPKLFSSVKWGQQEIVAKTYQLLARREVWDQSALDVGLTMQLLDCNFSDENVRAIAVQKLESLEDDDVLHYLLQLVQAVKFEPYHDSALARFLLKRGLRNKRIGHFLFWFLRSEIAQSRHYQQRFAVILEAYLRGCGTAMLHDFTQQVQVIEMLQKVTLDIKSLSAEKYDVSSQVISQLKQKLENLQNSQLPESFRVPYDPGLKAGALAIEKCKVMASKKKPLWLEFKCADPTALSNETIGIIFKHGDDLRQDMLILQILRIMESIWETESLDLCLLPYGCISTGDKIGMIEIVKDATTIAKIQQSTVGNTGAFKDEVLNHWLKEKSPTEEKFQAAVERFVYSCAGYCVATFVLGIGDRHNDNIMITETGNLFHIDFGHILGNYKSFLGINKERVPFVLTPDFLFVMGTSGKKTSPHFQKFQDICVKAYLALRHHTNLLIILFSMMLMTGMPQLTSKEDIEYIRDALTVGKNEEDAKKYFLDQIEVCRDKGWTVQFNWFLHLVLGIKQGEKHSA

Turning to `COc1ncc(-c2ccc3nccc(/C(C)=C/C(=O)N4CCN(C)CC4)c3c2)cc1NS(=O)(=O)c1ccc(F)cc1F`, the Activity worked out at 22% in assay [1], 0% in assay [2], 87% in assay [3] and 58% in assay [4].
